The subject of series [1] is Hepatitis C virus. Kind of series: Antiviral activity against HCV genotype 1a infected in homozygous cDNA-uPA chimeric SCID mouse bearing humanized hepatocytes assessed as change in HCV RNA level in serum at 100 mg/kg, po qd administered through gavage for 7 days by RT-PCR method. The format is functional, Hepacivirus hominis, subtype 1a, Hepatocyte. The method in brief:
(§1)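 Male chimeric SCID cDNA-uPA+/+ mice with human hepatocyte liver (≥70% replacement by blood human albumin) and serum HCV RNA >1.0×10^6 copies/mL the week before dosing. Oral gavage for 7 days in 20% HP-β-CD, 50-200 mg/kg QD or BID. Serum sampled pre-dose on days 1, 2, 3, 5 and 7. Real-time PCR; mean change in log10 copies/mL, day 7 vs day 1 pre-dose.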

Series [2] relates to Hepatitis C virus. Kind of series: Antiviral activity against HCV genotype 3a infected in homozygous cDNA-uPA chimeric SCID mouse bearing humanized hepatocytes assessed as change in HCV RNA level in serum at 100 mg/kg, po qd administered through gavage for 7 days by RT-PCR method. The format is functional, Hepacivirus hominis, Hepatocyte. Put shortly: as §1
The subject of series [3] is Hepatitis C virus. As to the kind of experiment: Antiviral activity against HCV genotype 3a infected in homozygous cDNA-uPA chimeric SCID mouse bearing humanized hepatocytes assessed as reduction in HCV RNA level in serum administered through oral gavage once daily for 7 days by RT-PCR method. The format is functional, organism-based. The note with it: Hepacivirus hominis, Hepatocyte. Put shortly:
as §1

For series [4], the system named is Hepatitis C virus. Kind of series: Antiviral activity against HCV genotype 3a infected in homozygous cDNA-uPA chimeric SCID mouse bearing humanized hepatocytes assessed as reduction in HCV RNA level in serum administered through oral gavage twice daily daily for 7 days by RT-PCR method. The conditions noted are these: Hepacivirus hominis, Hepatocyte. The class given is functional, organism-based. Put shortly: as §1

The subject of series [5] is Hepatocyte. Kind of series: Drug level in rat primary hepatocyte supernatant treated with JNJ-54257099 at 2 to 62.5 uM after 4 to 24 hrs using radiolabeled compound by HPLC analysis. The format is ADME, cell-based. The conditions noted are these: hepatocytes. Put shortly:
(§2)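 Study A: primary cultured hepatocytes (mouse, rat, dog, human) incubated with 2 or 62.5 µM 5'-[3H]-labelled prodrug for 4 and 24 h. Cell lysates were analysed for triphosphate. Supernatants were protein-precipitated and profiled by HPLC with radioactivity detection. Cyclic monophosphate was also assessed by LC/MS/MS.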

The nature of series [6]: Drug level in dog primary hepatocyte supernatant treated with JNJ-54257099 at 2 to 62.5 uM after 4 to 24 hrs using radiolabeled compound by HPLC analysis. The class given is ADME, cell-based, Canis lupus familiaris. The note with it: hepatocytes. The method in brief: as §2
Series [7] concerns Hepatocyte. As to the kind of experiment: Drug level in human primary hepatocyte supernatant treated with JNJ-54257099 at 2 to 62.5 uM after 4 to 24 hrs using radiolabeled compound by HPLC analysis. The format is ADME, cell-based. The conditions noted are these: hepatocytes. Put shortly:
as §2

For series [8], the system named is Hepatocyte. Kind of series: Drug level in mouse primary hepatocyte supernatant treated with JNJ-54257099 at 2 to 62.5 uM after 4 to 24 hrs using radiolabeled compound by HPLC analysis. The format is ADME, cell-based. The note with it: hepatocytes. The method in brief:
as §2

Series [9] can be described thus: Drug level in dog primary hepatocytes treated with JNJ-54257099 at 2 to 62.5 uM after 4 hrs using radiolabeled compound by LC-MS/MS analysis. The class given is ADME, cell-based, Canis lupus familiaris, Hepatocyte. The method in brief:
as §2

Series [10] has as its system Hepatocyte. Kind of series: Drug level in rat primary hepatocytes treated with JNJ-54257099 at 2 to 62.5 uM after 24 hrs using radiolabeled compound by LC-MS/MS analysis. The format is ADME, cell-based. Put shortly:
as §2

Series [11] relates to Hepatocyte. Kind of series: Drug level in human hepatocytes treated with JNJ-54257099 in presence of PDE4 inhibitor rolipram by LC-MS/MS analysis. The class given is ADME, cell-based.
Series [12] relates to Hepatocyte. Kind of series: Drug level in human hepatocytes treated with JNJ-54257099 in presence of CYP2C8 and CYP2C9 inhibitor montelukast by LC-MS/MS analysis. The format is ADME, cell-based.
Series [13] relates to Hepatocyte. Kind of series: Drug level in human hepatocytes treated with JNJ-54257099 in presence of pan-PDE inhibitor ibudilast by LC-MS/MS analysis. The format is ADME, cell-based.
In series [14] the test system is Hepatocyte. Kind of series: Prodrug conversion in rat cryopreserved hepatocytes assessed as 2'-deoxy-2'-spirooxetane uridine triphosphate level per million cells at 10 uM after 8 hrs by LC-MS/MS analysis. The class given is ADME, cell-based. Put shortly: (§3)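 Plated cryopreserved hepatocytes (study B) incubated with 10 µM unlabeled prodrug for 2, 8 or 24 h. Triphosphate measured in cell lysates and expressed as pmol/million hepatocytes. Quantification limit 2 ng/10^6 cells.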

Series [15] deals with Hepatocyte. Kind of series: Prodrug conversion in mouse cryopreserved hepatocytes assessed as 2'-deoxy-2'-spirooxetane uridine triphosphate level per million cells at 10 uM after 8 hrs by LC-MS/MS analysis. The class given is ADME, cell-based. Put shortly: as §3
Series [16] in a line: Cytotoxicity against human HuH7-CMV-Luc cells assessed as reduction in cell proliferation after 3 days by 5-bromo-2'-deoxyuridine incorporation assay. The format is cell-based, Huh-7. The method in brief:
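Huh7 cells at 1,500 cells/well, five serial compound dilutions in triplicate, 3 days of incubation. Proliferation was quantified as BrdU incorporation into DNA by ELISA.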

The test system of series [17] is Hepatocyte. Kind of series: Prodrug conversion in human cryopreserved hepatocytes assessed as 2'-deoxy-2'-spirooxetane uridine triphosphate level per million cells at 10 uM after 24 hrs by LC-MS/MS analysis. The class given is ADME, cell-based. The method in brief: as §3
In series [18] the test system is Hepatocyte. Kind of series: Prodrug conversion in mouse cryopreserved hepatocytes assessed as 2'-deoxy-2'-spirooxetane uridine triphosphate level per million cells at 10 uM after 24 hrs by LC-MS/MS analysis. The format is ADME, cell-based. The method in brief:
as §3

A short description of series [19]: Prodrug conversion in dog cryopreserved hepatocytes assessed as 2'-deoxy-2'-spirooxetane uridine triphosphate level per million cells at 10 uM after 8 hrs by LC-MS/MS analysis. The format is ADME, cell-based, Canis lupus familiaris, Hepatocyte. Put shortly: as §3
The subject of series [20] is Hepatocyte. Kind of series: Prodrug conversion in human cryopreserved hepatocytes assessed as 2'-deoxy-2'-spirooxetane uridine triphosphate level per million cells at 10 uM after 8 hrs by LC-MS/MS analysis. The class given is ADME, cell-based. Put shortly: as §3
Series [21] is described as follows: Prodrug conversion in dog cryopreserved hepatocytes assessed as 2'-deoxy-2'-spirooxetane uridine triphosphate level per million cells at 10 uM after 24 hrs by LC-MS/MS analysis. The class given is ADME, cell-based, Canis lupus familiaris, Hepatocyte. Put shortly:
as §3

A short description of series [22]: Prodrug conversion in dog cryopreserved hepatocytes assessed as 2'-deoxy-2'-spirooxetane uridine triphosphate level per million cells at 10 uM after 2 hrs by LC-MS/MS analysis. The class given is ADME, cell-based, Canis lupus familiaris, Hepatocyte. The method in brief: as §3
Series [23] has as its system Hepatocyte. Kind of series: Prodrug conversion in mouse cryopreserved hepatocytes assessed as 2'-deoxy-2'-spirooxetane uridine triphosphate level per million cells at 10 uM after 2 hrs by LC-MS/MS analysis. The class given is ADME, cell-based. The method in brief: as §3
Series [24] concerns Hepatocyte. As to the kind of experiment: Prodrug conversion in rat cryopreserved hepatocytes assessed as 2'-deoxy-2'-spirooxetane uridine triphosphate level per million cells at 10 uM after 24 hrs by LC-MS/MS analysis. The class given is ADME, cell-based. The method in brief: as §3
Series [25] concerns Hepatocyte. As to the kind of experiment: Prodrug conversion in human cryopreserved hepatocytes assessed as 2'-deoxy-2'-spirooxetane uridine triphosphate level per million cells at 10 uM after 2 hrs by LC-MS/MS analysis. The format is ADME, cell-based. The method in brief:
as §3

Series [26] deals with Hepatocyte. Kind of series: Prodrug conversion in rat cryopreserved hepatocytes assessed as 2'-deoxy-2'-spirooxetane uridine triphosphate level per million cells at 10 uM after 2 hrs by LC-MS/MS analysis. The format is ADME, cell-based. Put shortly: as §3
For series [27], the system named is Hepatitis C virus. As to the kind of experiment: Antiviral activity against HCV genotype 1b infected in human HuH7 cells assessed as inhibition of viral replication after 3 days by luciferase reporter gene assay. The conditions noted are these: Huh-7, 72 h. The class given is functional, organism-based, Hepacivirus hominis. The method in brief:
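HCV 1b subgenomic luciferase replicon (Huh7-luc, clone ET, adaptive mutations E1202G, T1280I, K1846T). 2,500 cells were incubated with compound over a 9-point, 1/4 dilution series for 3 days. Replication was read as luciferase activity.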

Another series addresses Cytochrome P450 3A4 (Homo sapiens, UniProt P08684). Kind of series: Drug metabolism in baculovirus infected insect cell microsomes expressing human CYP3A4 assessed as CYP3A4-mediated intrinsic clearance per pmol CYP3A4 at 22.7 uM. The note with it: recombinant enzyme. The format is ADME. The method in brief:
(§4)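 Incubation at 22.7 µM with human CYP3A4 supersomes. Intrinsic clearance (µL/min.pmol P450) and half-life (min) were determined.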

A further series deals with CYP3A4 (Homo sapiens, UniProt P08684). As to the kind of experiment: Drug metabolism in baculovirus infected insect cell microsomes expressing human CYP3A4 assessed as CYP3A4-mediated half life at 22.7 uM. The class given is ADME. Put shortly: as §4
CYP3A4, sequence (P08684 whole entry): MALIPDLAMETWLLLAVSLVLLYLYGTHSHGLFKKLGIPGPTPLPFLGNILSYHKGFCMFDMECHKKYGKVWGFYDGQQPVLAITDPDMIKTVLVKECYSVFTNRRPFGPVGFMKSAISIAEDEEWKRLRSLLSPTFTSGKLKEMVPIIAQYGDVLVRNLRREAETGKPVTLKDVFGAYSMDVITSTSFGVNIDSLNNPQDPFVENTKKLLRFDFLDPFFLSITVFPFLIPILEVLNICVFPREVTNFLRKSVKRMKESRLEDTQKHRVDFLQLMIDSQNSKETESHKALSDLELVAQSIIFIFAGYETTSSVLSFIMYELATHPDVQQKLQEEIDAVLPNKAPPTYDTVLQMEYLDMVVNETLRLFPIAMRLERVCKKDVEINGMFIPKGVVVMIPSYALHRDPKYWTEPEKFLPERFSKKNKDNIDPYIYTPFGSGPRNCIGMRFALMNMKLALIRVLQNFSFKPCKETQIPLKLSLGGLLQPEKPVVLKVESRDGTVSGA
In series [28] the target is RNA-directed RNA polymerase (Hepacivirus hominis, UniProt O39930). Kind of series: Inhibition of HCV RNA polymerase.
RNA-directed RNA polymerase, sequence (O39930 whole entry): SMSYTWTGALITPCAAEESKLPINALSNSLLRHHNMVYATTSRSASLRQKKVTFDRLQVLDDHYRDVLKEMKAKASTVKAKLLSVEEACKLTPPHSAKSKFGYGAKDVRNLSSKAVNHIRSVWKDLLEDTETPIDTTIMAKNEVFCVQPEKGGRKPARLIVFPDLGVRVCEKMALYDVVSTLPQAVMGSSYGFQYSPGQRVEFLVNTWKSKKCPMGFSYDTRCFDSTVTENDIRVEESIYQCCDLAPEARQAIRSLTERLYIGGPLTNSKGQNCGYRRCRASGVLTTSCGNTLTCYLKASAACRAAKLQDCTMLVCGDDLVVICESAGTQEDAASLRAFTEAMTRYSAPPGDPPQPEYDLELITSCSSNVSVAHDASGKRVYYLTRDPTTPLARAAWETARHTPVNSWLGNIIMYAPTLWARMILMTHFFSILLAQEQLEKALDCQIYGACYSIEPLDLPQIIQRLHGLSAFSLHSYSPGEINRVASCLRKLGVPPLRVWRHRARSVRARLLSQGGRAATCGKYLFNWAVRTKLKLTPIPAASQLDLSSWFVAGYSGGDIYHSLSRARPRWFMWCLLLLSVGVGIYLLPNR

Molecules are shown by their SMILES. pEC50, pIC50, pKi: −log10 of the molar value. A value given as a limit tells only on which side of the number the result lay.

Cytochrome P450 3A4, sequence (P08684 whole entry): as the sequence (P08684 whole entry) above

Take `CC(C)OC(=O)[C@H](C)N[P@](=O)(OC[C@H]1O[C@@H](n2ccc(=O)[nH]c2=O)[C@](C)(F)[C@@H]1O)Oc1ccccc1` [SOFOSBUVIR]: the Activity in the series with Hepatitis C virus [1] was -2.14; with Hepatitis C virus [2], -0.97; with Hepatitis C virus [3], “Dose-dependent effect”; in the series with Hepatitis C virus [4], “Dose-dependent effect”.
In the case of `O=c1ccn([C@@H]2O[C@H](CO)[C@@H](O)[C@]23CCO3)c(=O)[nH]1`, the Drug metabolism entry (in the series with Hepatocyte [5]; in [6]; in the series on Hepatocyte [7]; with Hepatocyte [8]) was “metabolite_detected” each time.
Consider `O=c1ccn([C@@H]2O[C@@H]3COP(=O)(O)O[C@H]3[C@]23CCO3)c(=O)[nH]1`, for which the Drug metabolism result (in the series on Hepatocyte [5]; in series [6]; in series [9]; in the series with Hepatocyte [7]; in the series with Hepatocyte [8]; with Hepatocyte [10]) was “metabolite_detected” throughout.
Regarding `O=c1ccn([C@@H]2O[C@H](COP(=O)(O)O)[C@@H](O)[C@]23CCO3)c(=O)[nH]1`, the Drug metabolism result (in series [9]; with Hepatocyte [11]; with Hepatocyte [10]; with Hepatocyte [12]; in the series on Hepatocyte [13]) was “metabolite_detected” in each case.
`CCCCOC(=O)[C@H](C)NP(=O)(OC[C@H]1O[C@@H](n2ccc(=O)[nH]c2=O)[C@@]2(CCO2)[C@@H]1O)Oc1ccccc1` (stereo partly drawn): the Drug metabolism is on record as 0.058 pmol with Hepatocyte [14]; 0.066 pmol with Hepatocyte [15]; 0.173 pmol with Hepatocyte [17]; 0.023 pmol with Hepatocyte [18]; 0.021 pmol in series [19]; 0.257 pmol in the series with Hepatocyte [20]. For the same compound, the Drug metabolism in [21] is 0.007 pmol; in [22], 0.01 pmol; with Hepatocyte [23], 0.028 pmol; in the series with Hepatocyte [24] it was 0.013 pmol; in the series with Hepatocyte [25], 0.044 pmol; in the series on Hepatocyte [26] it was 0.025 pmol. In series [16], the CC50 – broadly, the concentration that lowers cell viability or growth by half – at 72 h was more than 100 µM.
With `CCOc1nc(N)nc2c1ncn2[C@@H]1O[C@@H]2CO[P@](=O)(OC(C)C)O[C@H]2[C@@]1(C)F`, the negative-log EC50 (pEC50) (as a rule, the EC50 on a negative log10 scale, so that one unit is a factor of ten) in the series with Hepatitis C virus [27] was 6.52. In addition, the CC50 at 72 h in series [16] is more than 100 µM. Also, the CL on Cytochrome P450 3A4 was 0.1 µL/min. Moreover, on CYP3A4, the half-life – broadly, the time needed for the level to fall by half in the phase considered – at 22.7 µM was found to be 76 min.
Regarding `O=c1ccn([C@@H]2O[C@H](COP(=O)(O)OP(=O)(O)OP(=O)(O)O)[C@@H](O)[C@]23CCO3)c(=O)[nH]1`, in [28], the negative logarithm of the IC50 (pIC50) (usually −log10 of the IC50, conventionally taken in molar units) is 6.00 and the pKi (in general, the Ki on a negative log10 scale, so that one unit is a factor of ten) was 6.89.

Values taken from ChEMBL document CHEMBL3826882, “Discovery of 1-((2R,4aR,6R,7R,7aR)-2-Isopropoxy-2-oxidodihydro-4H,6H-spiro[furo[3,2-d][1,3,2]dioxaphosphinine-7,2'-oxetan]-6-yl)pyrimidine-2,4(1H,3H)-dione (JNJ-54257099), a 3'-5'-Cyclic Phosphate Ester Prodrug of 2'-Deoxy-2'-Spirooxetane Uridine Triphosphate Useful for HCV Inhibition” (J Med Chem, 2016).
